From ChEMBL document CHEMBL3621160, “Pseudosaccharin amines as potent and selective KV1.5 blockers” (Bioorg Med Chem Lett, 2015)

Legend:
[1] = target: T1, Potassium voltage-gated channel subfamily A member 5 (Homo sapiens, UniProt P22460); experiment: Inhibition of human KV1.5 expressed in mouse L929 cells assessed as decrease in ultrarapid potassium current amplitude; assay type: cell-based
In short: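 Potassium current block was measured in mouse fibroblast L929 cells expressing human KV1.5. IC50 values are means of 2-4 experiments.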

[2] = Metabolic stability in human liver microsomes assessed as compound remaining at 3 uM after 10 mins; assay type: ADME; settings: read-out: Stability
In short: (§1)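 Parent compound at 3 µM was incubated 10 min in human, rat or mouse liver microsomes with appropriate co-factors. Read-out is percent of parent remaining.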

[3] = Metabolic stability in rat liver microsomes assessed as compound remaining at 3 uM after 10 mins; assay type: ADME; settings: read-out: Stability; in short: as §1
[4] = Metabolic stability in mouse liver microsomes assessed as compound remaining at 3 uM after 10 mins; assay type: ADME; settings: read-out: Stability; in short: as §1
[5] = target: T1, Potassium voltage-gated channel subfamily A member 5; experiment: Inhibition of human KV1.5 expressed in mouse L929 cells assessed as decrease in ultrarapid potassium current amplitude relative to control; assay type: cell-based; parameters: concentration or dose not given beside the values; settings: concentration not given here
In short: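 Potassium current block in mouse fibroblast L929 cells expressing human Kv1.5. IC50 values are means of 2-4 experiments.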

[6] = species on record: Homo sapiens; experiment: Inhibition of calcium channel (unknown origin) at 10 uM relative to control
In short: (§2)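 Calcium (ICa) and sodium (INa) currents were measured as percent inhibition at a single concentration of 10 µM. Values are means of 2-4 experiments.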

[7] = species on record: Homo sapiens; experiment: Inhibition of sodium channel (unknown origin) at 10 uM relative to control; in short: as §2
[8] = target: hERG (KCNH2) (Homo sapiens, UniProt Q12809); experiment: Inhibition of human ERG at 10 uM relative to control
Sequence of hERG (KCNH2) (Q12809 whole entry): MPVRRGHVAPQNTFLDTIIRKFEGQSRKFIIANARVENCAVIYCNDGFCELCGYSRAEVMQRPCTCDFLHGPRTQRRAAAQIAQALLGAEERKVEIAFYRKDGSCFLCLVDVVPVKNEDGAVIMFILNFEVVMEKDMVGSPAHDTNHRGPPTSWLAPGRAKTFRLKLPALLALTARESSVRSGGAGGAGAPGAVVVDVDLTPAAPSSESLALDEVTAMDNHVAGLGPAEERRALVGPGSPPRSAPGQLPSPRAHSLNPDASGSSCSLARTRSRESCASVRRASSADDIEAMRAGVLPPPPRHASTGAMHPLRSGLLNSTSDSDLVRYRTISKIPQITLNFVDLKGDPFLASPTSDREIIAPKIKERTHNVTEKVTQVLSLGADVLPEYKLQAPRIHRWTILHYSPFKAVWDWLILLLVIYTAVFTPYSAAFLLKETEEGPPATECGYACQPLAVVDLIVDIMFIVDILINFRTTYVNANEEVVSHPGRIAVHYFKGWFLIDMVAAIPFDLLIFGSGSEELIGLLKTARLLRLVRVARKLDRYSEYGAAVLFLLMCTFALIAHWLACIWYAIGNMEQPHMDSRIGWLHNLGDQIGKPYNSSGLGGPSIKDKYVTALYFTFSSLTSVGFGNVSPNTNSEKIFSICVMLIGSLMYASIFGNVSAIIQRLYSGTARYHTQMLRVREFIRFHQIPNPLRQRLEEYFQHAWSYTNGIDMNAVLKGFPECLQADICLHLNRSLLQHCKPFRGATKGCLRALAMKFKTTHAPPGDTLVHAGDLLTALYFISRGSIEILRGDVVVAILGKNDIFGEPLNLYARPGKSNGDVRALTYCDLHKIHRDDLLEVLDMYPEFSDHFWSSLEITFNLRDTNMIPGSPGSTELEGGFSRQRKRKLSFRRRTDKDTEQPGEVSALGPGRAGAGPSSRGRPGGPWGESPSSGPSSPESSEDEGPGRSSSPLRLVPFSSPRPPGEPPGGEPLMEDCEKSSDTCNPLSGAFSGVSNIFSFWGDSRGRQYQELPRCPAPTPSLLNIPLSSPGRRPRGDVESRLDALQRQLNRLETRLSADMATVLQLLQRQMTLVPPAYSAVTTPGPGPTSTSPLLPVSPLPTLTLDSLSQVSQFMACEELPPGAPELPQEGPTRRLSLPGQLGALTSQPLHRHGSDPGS
In short: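 Screening panel of over 37 receptors and enzymes relevant to cardiovascular effects or toxicity. Each target was tested at a single concentration of 10 µM, with % activity reported.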

[9] = Cmax in rat at 1.6 mg/kg administered as intra-arterial infusion for 10 mins and 3.6 mg/kg, po; assay type: ADME, organism-based; parameters: route oral; settings: in vivo
In short: (§3)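 Rats, 3 animals per compound; values are means. Intravenous arm: intra-arterial infusion over 10 min. Oral arm: dosing by gavage. Both routes used a vehicle of 40% PEG 400, 40% water and 20% ethanol. Parameters were derived from plasma concentrations across the infusion and oral arms.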

[10] = AUC in rat at 3.6 mg/kg, po; assay type: ADME, organism-based; settings: in vivo; in short: as §3
[11] = Half life in rat at 1.6 mg/kg administered as intra-arterial infusion for 10 mins and 3.6 mg/kg, po; assay type: ADME, organism-based; settings: in vivo; in short: as §3
[12] = Clearance in rat at 1.6 mg/kg administered as intra-arterial infusion for 10 mins and 3.6 mg/kg, po; assay type: ADME, organism-based; settings: in vivo; in short: as §3
[13] = Volume of distribution at steady state in rat at 1.6 mg/kg administered as intra-arterial infusion for 10 mins and 3.6 mg/kg, po; assay type: ADME, organism-based; settings: in vivo, read-out: Vdss; in short: as §3
[14] = Oral bioavailability in rat at 3.6 mg/kg; assay type: ADME, organism-based; settings: in vivo; in short: as §3
[15] = system: Rattus norvegicus; experiment: Induction of QT interval prolongation in rat at 3 mg/kg, iv administered as infusion for 5 mins by ECG analysis; assay type: functional
In short: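 Rats were dosed at 3 mg/Kg. Block of IKur was read as the percent change in the ECG QT interval; mean blood pressure and plasma concentration were recorded alongside. Values are means of 2-4 experiments.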

[16] = system: Rattus norvegicus; experiment: Toxicity in rat assessed as increase in blood pressure at 3 mg/kg, iv administered as infusion for 5 mins; assay type: organism-based; settings: in vivo
In short: (§4)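 Rats were dosed at 3 mg/Kg. QT interval on ECG, mean blood pressure (% change) and plasma concentration were measured. Values are means of 2-4 experiments.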

[17] = Plasma concentration in rat at 3 mg/kg, iv administered as infusion for 5 mins; assay type: ADME, organism-based; in short: as §4
[18] = species on record: Oryctolagus cuniculus; experiment: Induction of […] effective refractory period prolongation in rabbit; assay type: functional
In short: (§5)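 Rabbits were dosed at 0.3, 1.0 and 3.0 mg/Kg. Effective refractory period was measured in atrium and ventricle, and blood pressure was recorded. The plasma concentration giving 20% atrial ERP prolongation (EC20) was calculated.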

[19] = species on record: Oryctolagus cuniculus; experiment: Toxicity in rabbit assessed as effect on ventricular effective refractory period; assay type: organism-based, Cardiac ventricle; settings: in vivo; in short: as §5
[20] = system: Oryctolagus cuniculus; experiment: Toxicity in rabbit assessed as increase in blood pressure at 0.3 to 3 mg/kg; assay type: organism-based; settings: in vivo; in short: as §5
[21] = Cmax in rabbit at 0.3 to 3 mg/kg; assay type: ADME, organism-based, Oryctolagus cuniculus; settings: in vivo; in short: as §5

T1 sequence (P22460 whole entry): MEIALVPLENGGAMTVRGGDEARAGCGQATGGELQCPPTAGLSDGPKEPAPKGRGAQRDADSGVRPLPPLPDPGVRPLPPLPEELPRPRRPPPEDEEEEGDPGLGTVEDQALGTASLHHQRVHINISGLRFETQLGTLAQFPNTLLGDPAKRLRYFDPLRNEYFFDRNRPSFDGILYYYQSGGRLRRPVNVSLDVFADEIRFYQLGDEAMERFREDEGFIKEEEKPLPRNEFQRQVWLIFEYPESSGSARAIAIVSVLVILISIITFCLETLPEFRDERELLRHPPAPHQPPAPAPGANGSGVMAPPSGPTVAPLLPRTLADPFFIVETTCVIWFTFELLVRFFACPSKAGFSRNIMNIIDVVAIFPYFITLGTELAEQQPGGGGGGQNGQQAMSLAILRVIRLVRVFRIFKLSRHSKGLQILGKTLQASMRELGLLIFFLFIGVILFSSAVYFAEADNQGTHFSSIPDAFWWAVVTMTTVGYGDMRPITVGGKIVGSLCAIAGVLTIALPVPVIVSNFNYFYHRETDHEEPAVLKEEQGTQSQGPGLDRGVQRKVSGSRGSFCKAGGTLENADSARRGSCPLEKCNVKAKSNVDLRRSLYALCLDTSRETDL

| SMILES | IC50 [1] [nM] | remaining at 10 min, 3 µM [2] [%] | remaining at 10 min, 3 µM [3] [%] | remaining at 10 min, 3 µM [4] [%] | inhibition [5] [%] | also measured |
| --- | --- | --- | --- | --- | --- | --- |
| COc1cccc2snc(NCC(C)(C)c3ccccc3)c12 | 24 | 13 |  |  |  |  |
| COc1cccc2c1C(NC[C@]1(c3ccccc3)CC[C@H](Nc3ncccn3)CC1)=NS2(=O)=O | 47 | 6 | < 1 | < 1 |  |  |
| CCN(CC)S(=O)(=O)N[C@H]1CC[C@](CNC2=NS(=O)(=O)c3cccc(OC)c32)(c2ccccc2)CC1 | 52 | < 1 | < 1 | < 1 |  |  |
| COc1cccc2c1C(NC[C@]1(c3ccccc3)CC[C@H](OC(=O)NCCO)CC1)=NS2(=O)=O | > 10000 |  |  |  | 27 |  |
| CCOP(=O)(NC(=O)O[C@H]1CC[C@](CNC2=NS(=O)(=O)c3cccc(OC)c32)(c2ccccc2)CC1)OCC | > 10000 |  |  |  | 13 |  |
| COc1cccc2onc(NCC(C)(C)c3ccccc3)c12 |  | 7 | 13 | 11 |  |  |
| COc1cccc2c1C(NC[C@]1(c3ccccc3)CC[C@H](OC(=O)NCCC(F)(F)F)CC1)=NS2(=O)=O | 89 | < 1 | < 1 | 3 |  |  |
| CCS(=O)(=O)N[C@H]1CC[C@](CNC2=NS(=O)(=O)c3cccc(OC)c32)(c2ccccc2)CC1 | 60 | 75 | 67 | 30 |  | inhibition [6]: 14%; inhibition [7]: 7%; inhibition at 10 µM [8]: 59% |
| COc1cccc2c1C(NC[C@]1(c3ccccc3)CC[C@H](OC(=O)Nc3ccc(N(C)C)cc3)CC1)=NS2(=O)=O | 30 | 2 | < 1 | < 1 |  |  |
| CCNC(=O)N[C@H]1CC[C@](CNC2=NS(=O)(=O)c3cccc(OC)c32)(c2ccccc2)CC1 | > 10000 |  |  |  | 20 |  |
| COc1cccc2c1C(NC[C@]1(c3ccccc3)CC[C@H](OC(=O)NC3CC3)CC1)=NS2(=O)=O | 170 | 9 | 5 | < 1 |  |  |
| COc1cccc2c1C(NC[C@]1(c3ccccc3)CC[C@H](NC(=O)OCC(F)(F)F)CC1)=NS2(=O)=O | 28 | 95 | 57 | 48 |  | inhibition [6]: 51%; inhibition [7]: 23%; inhibition at 10 µM [8]: 47% |
| CCNC(=O)O[C@H]1CC[C@](CNC2=NS(=O)(=O)c3cccc(OC)c32)(c2ccccc2)CC1 | 65 | 2 | < 1 | < 1 |  |  |
| COc1cccc2c1C(NC[C@]1(c3ccccc3)CC[C@H](n3cnnn3)CC1)=NS2(=O)=O | 32 | 56 | 19 | 56 |  |  |
| CCOC(=O)N[C@H]1CC[C@](CNC2=NS(=O)(=O)c3cccc(OC)c32)(c2ccccc2)CC1 | 55 | 55 | 19 |  |  |  |
| COc1cccc2c1C(NC[C@]1(c3ccccc3)CC[C@H](N)CC1)=NS2(=O)=O | > 10000 |  |  |  | 5 |  |
| COc1cccc2c1C(NCC(C)(C)c1ccccc1)=NC2=O | 34 | 99 | 43 |  |  |  |
| COc1cccc2c1C(NC[C@]1(c3ccccc3)CC[C@@H](O)CC1)=NS2(=O)=O | > 300 | 98 | 73 | 73 | 14 |  |
| COc1cccc2c1C(NC[C@]1(c3ccccc3)CC[C@H](NS(N)(=O)=O)CC1)=NS2(=O)=O | > 10000 |  |  |  | 18 |  |
| COc1cccc2c1C(NC[C@]1(c3ccccc3)CC[C@H](OC(=O)N(C)CCN(C)C)CC1)=NS2(=O)=O | > 10000 |  |  |  | 4 |  |
| COc1cccc2c1C(NC[C@]1(c3ccccc3)CC[C@H](OC(=O)NS(=O)(=O)c3ccccc3)CC1)=NS2(=O)=O | > 10000 |  |  |  | 1 |  |
| COc1cccc2c1C(NC[C@]1(c3ccccc3)CC[C@H](OC(=O)Nc3nnc(C4CC4)s3)CC1)=NS2(=O)=O | 92 | 75 | 70 | 66 |  | inhibition [6]: 8%; inhibition [7]: 21%; inhibition at 10 µM [8]: 17%; Cmax [9]: 11 nM; AUC [10]: 0.2 µM·h; half-life [11]: 138 min; clearance [12]: 6.8 mL/min/kg; Vd [13]: 0.9 L/kg; bioavailability [14]: 1%; Activity [15]: 23%; Activity [16]: 19%; concentration at 5 min [17]: 72 µM; EC20 [18]: 23 µM; Activity [19]: Non-toxic; Activity [20]: 6%; Cmax [21]: 23 µM |
